Laboratory results as given in ChEMBL document CHEMBL1134611, “Agonist activity at the kinin B1 receptor: structural requirements of the central tetrapeptide” (J Med Chem, 2001).
Active and inactive are the calls of the source. No cut-off for these calls is given here. Numbered stars: 1 amine (or outer) side, 2 acyl side, 3 side chain; on linkers, the order of the positions; unused ones are H or OH. Square brackets hold non-standard residues; d marks the D form. Peptide text beside a SMILES is read from it. X2 = O=C(C1(N[*:1])CCCCCCCCCCC1)[*:2]; X1 = O=C(C1(N[*:1])CCCCCCCC1)[*:2]; 12Ado = NCCCCCCCCCCCC(=O)O; Ac8c = NC1(C(=O)O)CCCCCCC1; Ac7c = NC1(C(=O)O)CCCCCC1; Ac6c = NC1(C(=O)O)CCCCC1

Experiments:
[1] = target: T1, B1 bradykinin receptor (Rattus norvegicus) (UniProt P97583); assay: Agonistic activity against Bradykinin receptor B1 of rat ileum longitudinal smooth muscle; type: functional, tissue-based
T1 sequence (whole entry): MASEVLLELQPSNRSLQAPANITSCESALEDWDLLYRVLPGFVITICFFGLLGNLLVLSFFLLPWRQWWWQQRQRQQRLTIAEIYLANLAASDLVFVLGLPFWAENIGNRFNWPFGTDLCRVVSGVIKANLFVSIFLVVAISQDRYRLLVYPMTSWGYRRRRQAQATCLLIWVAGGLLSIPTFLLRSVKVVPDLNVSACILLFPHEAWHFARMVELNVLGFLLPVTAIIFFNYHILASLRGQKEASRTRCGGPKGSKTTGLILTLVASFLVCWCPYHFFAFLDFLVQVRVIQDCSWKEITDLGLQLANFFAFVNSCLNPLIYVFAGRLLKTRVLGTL
Procedure, shortened: (§1)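 Rat ileum longitudinal muscle-myenteric plexus strips in oxygenated (95% O2, 5% CO2) Krebs' solution with indomethacin and guanethidine (3 µM each), chlorpheniramine and atropine (1 µM each). Cumulative concentration-response curves of contraction, run with thiorphan, bestatin and captopril (1 µM each). pD2 = -log molar agonist concentration giving 50% of maximal effect; mean ± SEM, 4-10 experiments.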

[2] = target: T1, B1 bradykinin receptor (Rattus norvegicus); assay: Agonistic activity against Bradykinin receptor B1 of rat ileum longitudinal smooth muscle; Inactive; type: functional, tissue-based; procedure, shortened: as §1

| Compound | pD2 [1] | IA [2] |
| --- | --- | --- |
| NCCCC[C@H](N)C(=O)N[C@@H](CCCN=C(N)N)C(=O)NCC(=O)NC1(C(=O)NCC(=O)N[C@@H](CO)C(=O)N2CCC[C@H]2C(=O)N[C@@H](Cc2ccccc2)C(=O)O)CCCCC1 (H-KRG[Ac6c]GSPF-OH) | 5.1 |  |
| NCCCC[C@H](N)C(=O)N[C@@H](CCCN=C(N)N)C(=O)NCC(=O)NC1(C(=O)NCC(=O)N[C@@H](CO)C(=O)N2CCC[C@H]2C(=O)N[C@@H](Cc2ccccc2)C(=O)O)CCCCCC1 (H-KRG[Ac7c]GSPF-OH) | 5.4 |  |
| NCCCC[C@H](N)C(=O)N[C@@H](CCCN=C(N)N)C(=O)NCC(=O)NC1(C(=O)NCC(=O)N[C@@H](CO)C(=O)N2CCC[C@H]2C(=O)N[C@@H](Cc2ccccc2)C(=O)O)CCCCCCC1 (H-KRG[Ac8c]GSPF-OH) | 5.7 |  |
| NCCCC[C@H](N)C(=O)N[C@@H](CCCN=C(N)N)C(=O)NCC(=O)NC1(C(=O)NCC(=O)N[C@@H](CO)C(=O)N2CCC[C@H]2C(=O)N[C@@H](Cc2ccccc2)C(=O)O)CCCCCCCC1 (H-KRG[X1]GSPF-OH) | 5.4 |  |
| NCCCC[C@H](N)C(=O)N[C@@H](CCCN=C(N)N)C(=O)NCC(=O)NC1(C(=O)NCC(=O)N[C@@H](CO)C(=O)N2CCC[C@H]2C(=O)N[C@@H](Cc2ccccc2)C(=O)O)CCCCCCCCCCC1 (H-KRG[X2]GSPF-OH) | 5.5 |  |
| NCCCC[C@H](N)C(=O)N[C@@H](CCCN=C(N)N)C(=O)NCCCCCCCCCCCC(=O)N[C@@H](CO)C(=O)N1CCC[C@H]1C(=O)N[C@@H](Cc1ccccc1)C(=O)O (H-KR[12Ado]SPF-OH) | 6 |  |
| NCCCC[C@H](N)C(=O)N[C@@H](CCCN=C(N)N)C(=O)NC1(C(=O)N[C@@H](CO)C(=O)N2CCC[C@H]2C(=O)N[C@@H](Cc2ccccc2)C(=O)O)CCCCCC1 (H-KR[Ac7c]SPF-OH) |  | inactive |
| H-KRGGGSPF-OH |  | inactive |
